# From PubChem BioAssay AID493160 (Sanford-Burnham Center for Chemical Genomics, 2011)
# About 540 (0.16%) of roughly 340,000 compounds were called active. Only a selection was taken, and actives are over-represented in it overall. Values without a mark were called inactive.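 The calls were made as follows: active = inhibition above about 35% when tested at 20 µM (limit read from the data); inactive = the rest.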
# Biological target: Hexokinase HKDC1 (Homo sapiens) (UniProt Q2TB90)
# Assay: blockers of human HKDC1 enzyme activity – biochemical, fluorescence, uHTS, primary screen (AID 493160);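 also: plate controls were DMSO wells with enzyme for no effect and DMSO wells lacking enzyme for full effect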
# Settings: recombinant HKDC1, G6PDH/diaphorase resazurin coupled fluorescence; at 20 µM; active compounds read high
# Summary of the method: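 test system = in-house recombinant HK5 (HKDC1) enzyme | amount = HKDC1 at 5 µg/mL | control set = DMSO-enzyme wells negative, buffer-substituted wells positive | compound = one dose of 20 µM, 1% DMSO | schedule = reaction time 90 min, room temperature, protected from light | technique = resorufin fluorescence at 613 nm | reagent = glucose with 1 mM ATP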
# Sequence of Hexokinase HKDC1 (Homo sapiens) (Q2TB90 whole entry, looked up): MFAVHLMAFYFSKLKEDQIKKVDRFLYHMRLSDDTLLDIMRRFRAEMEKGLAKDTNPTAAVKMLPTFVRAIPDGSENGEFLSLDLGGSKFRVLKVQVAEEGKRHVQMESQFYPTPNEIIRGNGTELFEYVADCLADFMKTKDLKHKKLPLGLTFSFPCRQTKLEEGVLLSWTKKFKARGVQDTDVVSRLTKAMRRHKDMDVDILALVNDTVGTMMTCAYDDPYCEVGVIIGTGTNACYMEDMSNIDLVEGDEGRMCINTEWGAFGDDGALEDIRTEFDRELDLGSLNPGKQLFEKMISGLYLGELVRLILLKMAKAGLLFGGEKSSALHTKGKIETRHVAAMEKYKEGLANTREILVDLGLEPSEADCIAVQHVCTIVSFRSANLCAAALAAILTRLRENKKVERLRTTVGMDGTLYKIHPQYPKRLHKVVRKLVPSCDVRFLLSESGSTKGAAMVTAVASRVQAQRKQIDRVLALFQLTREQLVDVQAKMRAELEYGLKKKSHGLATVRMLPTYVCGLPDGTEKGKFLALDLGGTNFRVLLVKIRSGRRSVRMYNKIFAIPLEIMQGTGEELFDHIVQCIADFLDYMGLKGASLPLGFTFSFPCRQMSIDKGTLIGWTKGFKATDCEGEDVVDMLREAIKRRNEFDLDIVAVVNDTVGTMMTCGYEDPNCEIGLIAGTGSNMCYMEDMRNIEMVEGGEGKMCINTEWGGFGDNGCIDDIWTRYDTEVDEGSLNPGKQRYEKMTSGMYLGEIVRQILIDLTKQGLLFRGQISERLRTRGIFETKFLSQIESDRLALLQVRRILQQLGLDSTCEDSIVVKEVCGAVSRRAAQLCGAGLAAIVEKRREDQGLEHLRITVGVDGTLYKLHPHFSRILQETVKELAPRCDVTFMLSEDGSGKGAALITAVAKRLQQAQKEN
row,Structure (SMILES),inhibition
1,CCOc1cc(NC(=S)NCCCN(C)C)c(OCC)cc1NC(=O)C1CC1,-8.33%
2,CC(CNC(=O)c1ccc(N)cc1)NC(=O)c1ccc(N)cc1 (centres undefined),-6.68%
3,CCOC(=O)CCP(=O)(O)C(O)(c1ccccc1)c1ccccc1,-11.5%
4,O=C(Nc1cc(S(=O)(=O)N2CCOCC2)ccc1Cl)c1cc(=O)c2ccccc2o1,12.4%
5,Cc1ccc(CNC(=O)CCS(=O)(=O)c2ccc3c(c2)CC(C)N3C(=O)C2CC2)o1 (centres undefined),-0.82%
6,Cc1cc(C)n2nc(C(=O)OCC(=O)N(C)CC(=O)Nc3ccc(F)cc3)nc2n1,-5.6%
7,O=C(NCc1ccc2c(c1)OCO2)c1c(O)nc2sccn2c1=O,6.57%
8,CC(=O)Nc1ccc(S(=O)(=O)N(CCc2ccccc2)CC(=O)N/N=C/c2ccc(C(=O)O)cc2)cc1,-2.7%
9,Cc1cc(C(=O)COC(=O)CNC(=O)c2ccc(F)cc2)c(C)n1Cc1ccco1,-4.86%
10,C=CC[C@@H](CC(=O)N[C@@H](CO)Cc1ccccc1)C(=O)N[C@H](COC(=O)[C@H](CC=C)CC(=O)OC(C)(C)C)Cc1ccccc1,-4.61%
11,Cc1nn(C)c(C)c1NS(=O)(=O)c1ccc(OC(F)(F)F)cc1,-3.33%
12,O=C(NC1=CC(=O)c2ccccc2C1=O)c1ccccc1,54.1% (active)
13,Cc1noc(C)c1S(=O)(=O)N(C)C[C@H]1Oc2ccc(NC(=O)C3CC3)cc2C(=O)N([C@H](C)CO)C[C@@H]1C,3.28%
14,Cc1noc(/C=C/c2ccco2)c1S(=O)(=O)N1CCC(C(=O)Nc2ccc(Cl)cn2)CC1,-6%
15,Cc1cc[n+](-c2[nH]c(=O)sc2/C=N/NC(=O)c2ccccc2[O-])cc1C,-1.94%
16,CC1CN(C2CCCCC2)c2nc3c(c(=O)n(C)c(=O)n3C)n2C1 (centres undefined),3.52%
17,O=C(COc1ccccc1)Nc1cc2c3c(c1)CC(=O)N3CCC2,-4.21%
18,Cc1ccc(OS(=O)Nc2cccc3nccnc23)cc1 (centres undefined),6.4%
19,COc1ccc2[nH]c3c(c2c1)CCN1C(=O)C(CC(=O)NCc2cccc(C(F)(F)F)c2)C[C@H](C(=O)N2CCOCC2)[C@@]31C (some centres undefined),5.85%
20,CC(=O)N(CC1CCCO1)C1(C(=O)NC2CCCC2)CCCCC1 (centres undefined),2.48%
21,CC(C)(C)NC(=O)CSc1nnc(NC(=O)CCc2ccccc2)s1,-2.99%
22,CCOC(=O)C1CCN(C(=O)CC2C(=O)N(Cc3ccccc3)C(C)c3nc4ccccc4n32)CC1 (centres undefined),-7.65%
23,C=CCn1c(CCNC(=O)c2ccccc2F)nnc1SCC(=O)Nc1ccc(OC)cc1,-6.44%

row,Structure (SMILES),inhibition
1,COCc1c(C(=O)N/N=C\c2cccnc2)nnn1-c1nonc1N,-3.41%
2,COC(=O)c1cc(OC)ccc1-c1ccc(OC)cc1,6.2%
3,Cc1cc(C(=O)CCl)c(C)n1CC1COc2ccccc2O1 (centres undefined),38.2% (active)
4,O=C1C(=O)N(CC2COc3ccccc3O2)c2ccccc21 (centres undefined),19.1%
5,CCN(CC)C(=O)C(=O)c1cn(CC(=O)NCc2ccc3c(c2)OCO3)c2ccccc12,-5.09%
6,Cc1ccc(CN2CCNC(=O)C2CC(=O)NCc2csc(C(C)C)n2)cc1 (centres undefined),-3.03%
7,Cc1cc(C)c(S(=O)(=O)N2CCOCC2)cc1C,-10.1%
8,COc1ccc(N2CCN(C(=O)C3CCN(C(=O)c4ccccc4Cl)CC3)CC2)cc1,-1.69%
9,CCc1cc(CNC(=O)CC2C(=O)NCCN2CC2CCCCC2)on1 (centres undefined),-15.1%
10,COCCNC(=O)c1ccc(-n2c(SCc3cccnc3)nc3ccccc3c2=O)cc1,-1.32%
11,CCN(CC)C(=O)[C@H]1CC(CC(=O)NCc2ccco2)C(=O)N2CCc3c([nH]c4ccccc34)[C@]12C (some centres undefined),-4.97%
12,CCCC(=O)N1CCC(CCC(=O)NC2CC2)CC1,-4.77%
13,O=C1COc2ccc(S(=O)(=O)Nc3ccc(OC(F)(F)F)cc3)cc2N1,2.53%
14,OC(COCc1ccco1)CN1CCN(c2ccccc2)CC1 (centres undefined),-10.6%
15,N#CCSc1nc2ccc(N3CCOCC3)cc2c(=O)n1CCc1ccccc1,10.5%
16,S=C(Nc1cccc(Br)c1)N1CCn2cccc2C1c1cccnc1 (centres undefined),4.07%
17,COc1nnc(-c2ccc(C)c(S(=O)(=O)N(C)C)c2)c2ccccc12,-2.23%
18,COc1ccc2c(c1)C(SCC(=O)NCc1ccccc1)CC(C)(C)O2 (centres undefined),3.48%
19,Cc1cccc(-n2ncc3c(=O)[nH]c(SCC(=O)Nc4cc(C)on4)nc32)c1,-3.1%
20,O=C(COC(=O)Cn1cnc2ccccc2c1=O)NCc1ccccc1Cl,-10.3%
21,CC12CN(NC(=O)c3ccc(Cl)cc3)C3(C#N)CC1CCC23C (centres undefined),-3.27%
22,Cc1nc2nc(COc3ccccc3)[nH]n2c(=O)c1C,0.17%
23,CC[C@@]1(C(=O)OC)N[C@H](CN(C)C(C)=O)[C@@H]2C(=O)N(C)C(=O)[C@@H]21,-5.2%

row,Structure (SMILES),inhibition
1,CC(=O)N1CSCC1C(=O)O (centres undefined),-1.3%
2,CCCCn1nnnc1NCc1cc(OC)c(OC)c(OC)c1,10.4%
3,CCCc1nc2oc3c(=O)[nH]cnc3c2c2c1COC(C)(C)C2,27.4%
4,Cc1ccsc1C(=O)OCC(=O)c1cc(C)n(CC2CCCO2)c1C (centres undefined),1.95%
5,O=Cc1cn(-c2ccccc2)nc1-c1ccccn1,-7.78%
6,O=C(Cc1ccc(NC(=O)C2CCCN(C(=O)C3CCCCC3)C2)cc1)Nc1cccc(C(=O)N2CCCCC2)c1 (centres undefined),-3.33%
7,Cc1cc(Cl)ccc1NC(=S)N1CCC(C(N)=O)(N2CCCCC2)CC1,-7.07%
8,O=c1ccc2c(-c3ccccc3S(=O)(=O)O)c3ccc(O)c(O)c3oc-2c1O,38.4% (active)
9,COc1ccc(NC(=O)CCC(=O)Nc2cc(OC)c(NC(=O)c3ccco3)cc2OC)c(OC)c1,1.97%
10,COc1ccc(Cl)cc1C(=O)NNC(=O)c1nc2nc(C)cc(C)n2n1,0.07%
11,O=S(=O)(Nc1ccc(O)c2ccccc12)c1ccc(OC(F)(F)F)cc1,52% (active)
12,O=C(O)CCCCCCCCCC[n+]1ccccc1,-10.3%
13,COc1ccccc1CNC(=O)[C@@H]1CCCN1C(=O)[C@@H]1Cc2ccccc2CN1C(=O)OC(C)(C)C,3.72%
14,C=C(C)c1cccc(C(C)(C)NC(=O)NCCN(CC)CC)c1,13%
15,C=CCNC(=O)c1cc2nc(C3CC3)cc(C(F)F)n2n1,14%
16,O=C(O)c1ccc(NS(=O)(=O)c2ccc3c(c2)C(=O)c2cc(S(=O)(=O)Nc4ccc(C(=O)O)cc4)ccc2-3)cc1,2.22%
17,C#CCOCCOCCOCCNc1nc(N2CCN(C(=O)C([C@@H](C)CC)n3cc(C(N)COC(=O)C(F)(F)F)nn3)CC2)nc(N2CCN(C(=O)[C@H](Cc3ccc(O)cc3)n3cc(C(N)[C@H](C)CC)nn3)CC2)n1 (some centres undefined),1.5%
18,CCC(=C/c1sc2ccc3ccccc3c2[n+]1C)/C=C1\Sc2ccc3ccccc3c2N1C,45% (active)
19,Cc1ccnc(SCC(=O)Nc2cccc(S(=O)(=O)N3CCOCC3)c2)n1,0.74%
20,CC1(C)CC(=O)C=C(c2ccc3ncccc3c2)C1,11.6%
21,COc1cc2c3c(c1)/C(=C1/SC(=S)NC1=O)C(=O)N3C(C)(C)C=C2C,-4.38%
22,CC(Cc1cccs1)N(Cc1ccc(Cl)cc1)C(=O)c1ccncc1 (centres undefined),3.31%
23,COc1ccc(N(CC(=O)N/N=C/c2cccs2)S(=O)(=O)c2ccc(OC)c(OC)c2)cc1,-10.3%

row,Structure (SMILES),inhibition
1,CCn1cc(C(=O)NCc2ccc3c(c2)OCO3)c2cc(OC)c(OC)cc2c1=O,37.8% (active)
2,CC(C)(C)OC(=O)N(Cc1ccccc1)Cc1ccc(OCc2cccc(NC(=O)c3ccccc3)c2)cc1,-0.76%
3,O=C(CSc1ccc(-c2ccco2)nn1)NCc1ccc2c(c1)OCO2,-3.81%
4,O=C(COC(=O)c1ccccc1NC(=O)c1ccco1)Nc1ccc2c(c1)OC(F)(F)O2,-9.13%
5,Cc1cccc([C@@H]2[C@@H]3C(=O)N(C)C(=O)[C@@H]3[C@@H]3C(=O)Nc4ccccc4C(=O)N23)c1,-0.25%
6,O=C(CSc1cccc[n+]1[O-])c1ccc(-c2ccccc2)cc1,-4.64%
7,O=C(/C=C/c1cccc(C(F)(F)F)c1)N1CCN(c2ccccn2)CC1,3.47%
8,COc1cc(/C=C/C(=O)OCC(=O)N2CCOCC2)ccc1OCC#N,-1.34%
9,N/C(=N\c1nc2ccccc2o1)NC(=O)C(Cc1ccccc1)N1C(=O)c2ccccc2C1=O (centres undefined),-5.13%
10,Cc1cc(Cl)ccc1C(=O)C1CCCN(C(=O)CCN2CCCO2)C1 (centres undefined),-7.55%
11,COCCCNC(NC(=O)c1ccc(OC)cc1)C(Cl)(Cl)Cl (centres undefined),-2.25%
12,N#Cc1ccc(C2N=C(c3ccccc3)NO2)cc1 (centres undefined),0.41%
13,O=C(Nc1ccc(S(=O)(=O)Nc2ncccn2)cc1)c1cncc(Br)c1,-5.17%
14,COc1ccc(C(=O)COC(=O)Cn2cnc3c2c(=O)n(C)c(=O)n3C)c(OC)c1,-0.76%
15,CCS(=O)(=O)N1Cc2ccccc2CC1C(=O)Nc1ccc(OC)cc1OC (centres undefined),-2.83%
16,Nc1ccc2nc3c(=O)[nH]c(=S)[nH]c3nc2c1,69.9% (active)
17,CCCCn1c(N)c(N(CCOC)C(=O)COc2c(C)cccc2C)c(=O)[nH]c1=O,-3.46%
18,O=C(CNC(=O)Cc1ccccc1)NCC(=O)OCC(=O)c1ccccc1Cl,8.72%
19,CC(NC(=O)c1ccccc1)C(=O)Nc1ccccc1 (centres undefined),-6.92%
20,CCC(C)NC(=O)c1cc(Cl)ccc1OC (centres undefined),-12.3%
